Source: ChEMBL document CHEMBL1139469, “Synthesis and 3D QSAR of new pyrazolo[3,4-b]pyridines: potent and selective inhibitors of A1 adenosine receptors” (J Med Chem, 2005)

How the values were obtained:
[1] = target: Adenosine receptor A1 (Bos taurus) (UniProt P28190); assay: Displacement of [3H]DPCPX from bovine adenosine A1 receptor in bovine cortical membranes
[2] = target: T1, Adenosine receptor A3 (Homo sapiens) (UniProt P0DMS8); assay: Displacement of [125I]AB-MECA from human adenosine A3 receptor expressed in CHO cells at 10 uM
T1 sequence (whole entry): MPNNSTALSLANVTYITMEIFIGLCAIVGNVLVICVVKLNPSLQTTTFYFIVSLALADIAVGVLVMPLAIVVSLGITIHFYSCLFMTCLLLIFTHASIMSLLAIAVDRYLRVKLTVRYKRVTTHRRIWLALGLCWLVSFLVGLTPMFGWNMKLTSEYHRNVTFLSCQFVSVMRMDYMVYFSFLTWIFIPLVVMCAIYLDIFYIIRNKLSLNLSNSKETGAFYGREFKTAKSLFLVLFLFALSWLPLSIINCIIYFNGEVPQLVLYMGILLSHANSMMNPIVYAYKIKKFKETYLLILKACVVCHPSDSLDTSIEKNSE

Adenosine receptor A1 [3] = target: T2, Adenosine receptor A1 (Bos taurus, UniProt P28190); assay: Displacement of [3H]DPCPX from adenosine A1 receptor in bovine cerebral cortical membranes; assay type: cell membranes
T2 sequence (P28190 whole entry): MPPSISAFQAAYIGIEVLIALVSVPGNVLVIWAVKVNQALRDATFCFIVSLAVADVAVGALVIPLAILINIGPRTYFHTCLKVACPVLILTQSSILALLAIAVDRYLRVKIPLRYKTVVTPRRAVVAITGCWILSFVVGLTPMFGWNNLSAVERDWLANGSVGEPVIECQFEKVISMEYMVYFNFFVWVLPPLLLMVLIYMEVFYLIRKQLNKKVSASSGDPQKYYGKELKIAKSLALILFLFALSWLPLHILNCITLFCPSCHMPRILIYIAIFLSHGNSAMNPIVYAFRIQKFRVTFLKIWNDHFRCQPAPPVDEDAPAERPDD
Method in brief: (§1)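 [3H]DPCPX was displaced from A1 sites in bovine cortical membranes. Compounds were taken up in DMSO and diluted in assay buffer, with DMSO at 2% or less final. Ki used at least six concentrations across 3 orders of magnitude and was the mean ± SEM of three independent assays in triplicate.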

[4] = target: T3, Adenosine receptor A1 (Bos taurus) (UniProt P28190); assay: Displacement of [3H]DPCPX from adenosine A1 receptor in bovine cerebral cortical membranes at 10 uM; assay type: cell membranes
T3 sequence (whole entry): T2 sequence (P28190 whole entry)
Method in brief: as §1

[5] = test system: Adenosine receptor A2a (Bos taurus); assay: Displacement of [3HCGS21680 from adenosine A2A receptor in bovine striatal membranes at 10 uM
[6] = target: Adenosine receptor A2a (Bos taurus); assay: Displacement of [3H]CGS-21680 from adenosine A2A receptor in bovine striatal membranes
Adenosine receptor A1 [7] = target: T4, Adenosine receptor A1 (Homo sapiens, UniProt P30542); assay: Displacement of [3H]DPCPX from human adenosine A1 receptor expressed in CHO cells; assay type: cell-based
T4 sequence (P30542 whole entry): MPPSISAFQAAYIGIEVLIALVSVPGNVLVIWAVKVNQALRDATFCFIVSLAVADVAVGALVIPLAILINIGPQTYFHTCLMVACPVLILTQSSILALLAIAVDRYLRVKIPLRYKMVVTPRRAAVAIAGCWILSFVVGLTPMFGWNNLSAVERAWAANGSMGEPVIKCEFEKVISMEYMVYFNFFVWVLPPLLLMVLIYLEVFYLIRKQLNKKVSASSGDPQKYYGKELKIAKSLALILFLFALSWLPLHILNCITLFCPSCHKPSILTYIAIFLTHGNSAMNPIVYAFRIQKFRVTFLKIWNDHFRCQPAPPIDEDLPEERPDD
Method in brief: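 Binding used CHO cells transfected with human A1 receptor, with displacement of specific [3H]DPCPX binding. Ligands were in DMSO diluted into buffer, with no more than 2% DMSO final, over at least six concentrations spanning 3 orders of magnitude. Ki values were means ± SEM of three separate assays, each performed in triplicate.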

| SMILES | Ki [1] | inhibition [2] | Ki (Adenosine receptor A1 [3]) | inhibition [4] | inhibition [5] | Ki [6] | Ki (Adenosine receptor A1 [7]) |
| --- | --- | --- | --- | --- | --- | --- | --- |
| CC(C)OC(=O)c1cnc2c(cnn2CC(Cl)c2ccccc2)c1NC1CC1 (stereo not given) | 31.6 nM | 0% | 36 nM | – | – | – | – |
| CCCCOC(=O)c1cnc2c(cnn2CC(Cl)c2ccccc2)c1NCc1ccccc1 (stereo not given) | 10000 nM | – | – | 27% | 5% | – | – |
| CCOC(=O)c1cnc2c(cnn2CC(Cl)c2ccccc2)c1NCCc1ccc(C)cc1 (stereo not given) | 20 nM | 38% | 22 nM | – | – | – | – |
| CCC(C)OC(=O)c1cnc2c(cnn2CC(Cl)c2ccccc2)c1NC1CC1 (stereo not given) | 200 nM | – | 197 nM | – | 33% | – | – |
| CCCCOC(=O)c1cnc2c(cnn2CC(Cl)c2ccccc2)c1N1CCCC1 (stereo not given) | 2000 nM | – | 1890 nM | – | 45% | – | – |
| CCCCOC(=O)c1cnc2c(cnn2CC(Cl)c2ccccc2)c1NCCC (stereo not given) | 1000 nM | – | 959 nM | – | 20% | – | – |
| COC(=O)c1cnc2c(cnn2CC(Cl)c2ccccc2)c1NCCc1ccccc1 (stereo not given) | 79.4 nM | 0% | 88 nM | – | – | 1230 nM | – |
| COC(=O)c1cnc2c(cnn2CC(Cl)c2ccccc2)c1NC1CC1 (stereo not given) | 251 nM | – | 251 nM | – | – | – | – |
| CCCCOC(=O)c1cnc2c(cnn2CC(Cl)c2ccccc2)c1N1CCOCC1 (stereo not given) | 10000 nM | – | – | 63% | 16% | – | – |
| CC(C)OC(=O)c1cnc2c(cnn2CC(Cl)c2ccccc2)c1N1CCCC1 (stereo not given) | 1000 nM | – | 1080 nM | – | 30% | – | – |
| COC(=O)c1cnc2c(cnn2CC(Cl)c2ccccc2)c1NCCc1ccc(C)cc1 (stereo not given) | 15.8 nM | 40% | 15 nM | – | 26% | – | 148 nM |
| CCCNc1c(C(=O)OCC2CC2)cnc2c1cnn2CC(Cl)c1ccccc1 (stereo not given) | 100 nM | – | 109 nM | – | 23% | – | – |
| CC(C)OC(=O)c1cnc2c(cnn2CC(Cl)c2ccccc2)c1NCc1ccccc1 (stereo not given) | 631 nM | – | 559 nM | – | – | – | – |
| Cc1ccc(CCNc2c(C(=O)OCC3CC3)cnc3c2cnn3CC(Cl)c2ccccc2)cc1 (stereo not given) | 63.1 nM | – | 63 nM | – | 4% | – | – |
| CCOC(=O)c1cnc2c(cnn2CC(Cl)c2ccccc2)c1NCCc1cccc(F)c1 (stereo not given) | 31.6 nM | – | 33 nM | – | 25% | – | – |
| COC(=O)c1cnc2c(cnn2CC(Cl)c2ccccc2)c1N1CCCC1 (stereo not given) | 3980 nM | – | 4240 nM | – | 0% | – | – |
| CCCOC(=O)c1cnc2c(cnn2CC(Cl)c2ccccc2)c1N1CCCC1 (stereo not given) | 3160 nM | – | 2970 nM | – | – | – | – |
| CCCNc1c(C(=O)OC)cnc2c1cnn2CC(Cl)c1ccccc1 (stereo not given) | 158 nM | – | 170 nM | – | – | 7670 nM | – |
| CC(C)OC(=O)c1cnc2c(cnn2CC(Cl)c2ccccc2)c1NCCc1ccccc1Cl (stereo not given) | 39.8 nM | – | 44 nM | – | 13% | – | – |
| COC(=O)c1cnc2c(cnn2CC(Cl)c2ccccc2)c1N1CCOCC1 (stereo not given) | 10000 nM | – | – | 51% | 0% | – | – |
| CCCOC(=O)c1cnc2c(cnn2CC(Cl)c2ccccc2)c1NCc1ccccc1 (stereo not given) | 1260 nM | – | 1370 nM | – | – | – | – |
| CCOC(=O)c1cnc2c(cnn2CC(Cl)c2ccccc2)c1NCCc1ccc(Cl)cc1 (stereo not given) | 20 nM | 46% | 19 nM | – | 63% | – | 153 nM |
| CC(C)OC(=O)c1cnc2c(cnn2CC(Cl)c2ccccc2)c1N1CCOCC1 (stereo not given) | 2000 nM | – | 1820 nM | – | – | – | – |
| CCCNc1c(C(=O)OC(C)CC)cnc2c1cnn2CC(Cl)c1ccccc1 (stereo not given) | 50.1 nM | – | 51 nM | – | 40% | – | – |
| CCOC(=O)c1cnc2c(cnn2CC(Cl)c2ccccc2)c1NCCc1ccc(OC)cc1 (stereo not given) | 10 nM | 49% | 10 nM | – | – | – | 25 nM |
| O=C(OCC1CC1)c1cnc2c(cnn2CC(Cl)c2ccccc2)c1NCCc1ccccc1 (stereo not given) | 50.1 nM | – | 48 nM | – | 54% | – | – |
| Cc1ccc(CCNc2c(C(=O)OC(C)C)cnc3c2cnn3CC(Cl)c2ccccc2)cc1 (stereo not given) | 50.1 nM | – | 48 nM | – | 26% | – | – |
| CCC(C)OC(=O)c1cnc2c(cnn2CC(Cl)c2ccccc2)c1NCCc1ccccc1 (stereo not given) | 63.1 nM | – | 62 nM | – | 46% | – | – |

| SMILES | Ki [1] | inhibition [2] | Ki (Adenosine receptor A1 [3]) | inhibition [4] | inhibition [5] | Ki [6] | Ki (Adenosine receptor A1 [7]) |
| --- | --- | --- | --- | --- | --- | --- | --- |
| CCCOC(=O)c1cnc2c(cnn2CC(Cl)c2ccccc2)c1NC1CC1 (stereo not given) | – | 2% | – | – | – | – | – |
| CC(C)OC(=O)c1cnc2c(cnn2CC(Cl)c2ccccc2)c1NCCc1ccccc1 (stereo not given) | 31.6 nM | 0% | 31 nM | – | – | 1520 nM | – |
| CCCNc1c(C(=O)OCCC)cnc2c1cnn2CC(Cl)c1ccccc1 (stereo not given) | 158 nM | – | 145 nM | – | – | 1390 nM | – |
| CCCNc1c(C(=O)OC(C)C)cnc2c1cnn2CC(Cl)c1ccccc1 (stereo not given) | 20 nM | 0% | 24 nM | – | 11% | – | – |
| CCCOC(=O)c1cnc2c(cnn2CC(Cl)c2ccccc2)c1N1CCOCC1 (stereo not given) | 2000 nM | – | 2150 nM | – | 31% | – | – |
| CCCCOC(=O)c1cnc2c(cnn2CC(Cl)c2ccccc2)c1NC1CC1 (stereo not given) | 1000 nM | 0% | 895 nM | – | 11% | – | – |
| CCOC(=O)c1cnc2c(cnn2CC(Cl)c2ccccc2)c1NCCc1ccc(F)cc1 (stereo not given) | 12.6 nM | 37% | 12 nM | – | 30% | – | 16 nM |
| CCOc1ccc2c(OCC)cc(-c3ccccc3)nc2n1 | 316 nM | – | – | – | – | – | – |
| O=c1n(-c2ccc(Cl)cc2)nc2c(NC3CCCCC3)nc3ccccc3n12 | 79.4 nM | – | – | – | – | – | – |
| Cc1cc(O)c2ccc(N)nc2n1 | 10000 nM | – | – | – | – | – | – |
| CCOC(=O)c1cnc2c(cnn2CC(Cl)c2ccccc2)c1NCCc1ccccc1 (stereo not given) | 50.1 nM | – | – | – | – | – | – |
| CCOC(=O)c1cnc2c(cnn2CC(Cl)c2ccccc2)c1NCCc1ccccc1F (stereo not given) | 15.8 nM | 53% | 16 nM | – | – | – | 29 nM |
| CSc1nc(NC2CCCCC2)c2cnn(CC(Cl)c3ccccc3)c2n1 (stereo not given) | 6310 nM | – | – | – | – | – | – |
| O=c1n(-c2ccccc2)nc2c(NC3CCCCC3)nc3ccccc3n12 | 1.58 nM | – | – | – | – | – | – |
| CC(C)OC(=O)c1cnc2c(cnn2CC(Cl)c2ccccc2)c1NCCc1cccc(Cl)c1 (stereo not given) | 100 nM | – | 100 nM | – | 14% | – | – |
| COC(=O)c1cnc2c(cnn2CC(Cl)c2ccccc2)c1NCc1ccccc1 (stereo not given) | 126 nM | – | 141 nM | – | – | – | – |
| CCOC(=O)c1cnc2c(cnn2CC(Cl)c2ccccc2)c1NCCc1ccccc1Cl (stereo not given) | 79.4 nM | – | 76 nM | – | – | – | – |
| Cc1nnc2nc3ccccc3n2c1O | 3980 nM | – | – | – | – | – | – |
| CCOC(=O)c1cnc2c(cnn2CC(Cl)c2ccccc2)c1NCCc1cccc(Cl)c1 (stereo not given) | 200 nM | – | 178 nM | – | – | – | – |
| COc1ccc(-c2nnc3n(C)c4ccccc4n3c2=O)cc1 | 2000 nM | – | – | – | – | – | – |
| O=c1c(Cc2ccccc2)nnc2n(Cc3ccccc3)c3ccccc3n12 | 251 nM | – | – | – | – | – | – |
| CC(C)OC(=O)c1cnc2c(cnn2CC(Cl)c2ccccc2)c1NCCc1ccc(Cl)cc1 (stereo not given) | 39.8 nM | – | 41 nM | – | 27% | – | – |
| O=c1c(-c2ccco2)nnc2n(Cc3ccccc3)c3ccccc3n12 | 1000 nM | – | – | – | – | – | – |
| CCOC(=O)c1cnc2c(cnn2CC(Cl)c2ccccc2)c1N1CCOCC1 (stereo not given) | 501 nM | – | – | – | – | – | – |
| CCOC(=O)c1cnc2c(cnn2CC(Cl)c2ccccc2)c1N1CCCC1 (stereo not given) | 100 nM | – | – | – | – | – | – |
| Oc1c(-c2ccco2)nnc2nc3ccccc3n12 | 251 nM | – | – | – | – | – | – |
| CCCOC(=O)c1cnc2c(cnn2CC(Cl)c2ccccc2)c1NCCc1ccccc1 (stereo not given) | 126 nM | – | 130 nM | – | – | – | – |
